# Columns and labels:
# Assay type in all cases: toxicity, cell-based
# HEK-293T [1] = assay: Multiplex assay against HEK293T; settings: human;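 for Population Tubulin-Different-Phenotype (%): share of the cells with healthy nuclei that show this phenotype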
# Method in brief: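 Imaging took place on a CQ1 microscope at 37°C and 5% CO2 once compound had been added to live cells stained at seeding with Hoechst33342, BioTracker Green Microtubule Cytoskeleton Dye, MitoTracker Red and Annexin V Alexa Fluor 680. CellPathfinder machine-learning gating classed cells as Hoechst high-intensity objects or normal cells, classed normal cells as having healthy, pyknosed or fragmented nuclei, and classed pyknosed cells as mitotic or apoptotic. Tubulin, mitochondrial-mass and membrane-permeability phenotypes are per cents of the healthy-nucleus cells.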
# HEK-293T [2] = assay: Incucyte cell viability with HEK293T; settings: human, 10 µM, compound concentration 10 uM; note: filed as whole numbers so only -1 and 0 and 1 occur
# Fibroblast = assay: Incucyte cell viability with human fibroblast; settings: 10 µM, compound concentration 10 uM; note: filed as whole numbers so only -1 and 0 and 1 occur
# [3] = 12 h, 1 µM, compound concentration 1 uM, replicate 1
# [4] = 12 h, 1 µM, compound concentration 1 uM, replicate 2
# [5] = 12 h, 10 µM, compound concentration 10 uM, replicate 1
# [6] = 12 h, 10 µM, compound concentration 10 uM, replicate 2
# [7] = 24 h, 1 µM, compound concentration 1 uM, replicate 1
# [8] = 24 h, 1 µM, compound concentration 1 uM, replicate 2
# [9] = 24 h, 10 µM, compound concentration 10 uM, replicate 1
# [10] = 24 h, 10 µM, compound concentration 10 uM, replicate 2
# [11] = 48 h, 1 µM, compound concentration 1 uM, replicate 1
# [12] = 48 h, 1 µM, compound concentration 1 uM, replicate 2
# [13] = 48 h, 10 µM, compound concentration 10 uM, replicate 1
# [14] = 48 h, 10 µM, compound concentration 10 uM, replicate 2
# [15] = 0 h, replicate number 1, timepoint 0 hours
# [16] = 6 h, replicate number 1, timepoint 6 hours
# [17] = 12 h, replicate number 1, timepoint 12 hours
# [18] = 18 h, replicate number 1, timepoint 18 hours
# [19] = 24 h, replicate number 1, timepoint 24 hours
compound,measurement,setting,value
C=CC(=O)Nc1cc(-n2c(=O)ccc3cnc4ccc(-c5ccc(NS(C)(=O)=O)cc5)cc4c32)ccc1C,Population Apoptotic (%),HEK-293T [1]; [3],44%
same,Population Fragmented Nuclei (%),HEK-293T [1]; [3],15%
same,Population Healthy Nuclei (%),HEK-293T [1]; [3],22%
same,Population Hoechst High Intensity Objects (%),HEK-293T [1]; [3],22%
same,Population Membrane Permeable-Phenotype (%),HEK-293T [1]; [3],0%
same,Population Mitochondria Different-Phenotype (%),HEK-293T [1]; [3],76%
same,Population Mitotic Cells (%),HEK-293T [1]; [3],55%
same,Population Normal (%),HEK-293T [1]; [3],77%
same,Population Pyknosed Nuclei (%),HEK-293T [1]; [3],62%
same,Population Tubulin-Different-Phenotype (%),HEK-293T [1]; [3],50%
same,Total Cell Count,HEK-293T [1]; [3],174
same,Population Apoptotic (%),HEK-293T [1]; [4],13%
same,Population Fragmented Nuclei (%),HEK-293T [1]; [4],13%
same,Population Healthy Nuclei (%),HEK-293T [1]; [4],35%
same,Population Hoechst High Intensity Objects (%),HEK-293T [1]; [4],5%
same,Population Membrane Permeable-Phenotype (%),HEK-293T [1]; [4],17%
same,Population Mitochondria Different-Phenotype (%),HEK-293T [1]; [4],15%
same,Population Mitotic Cells (%),HEK-293T [1]; [4],86%
same,Population Normal (%),HEK-293T [1]; [4],94%
same,Population Pyknosed Nuclei (%),HEK-293T [1]; [4],50%
same,Population Tubulin-Different-Phenotype (%),HEK-293T [1]; [4],26%
same,Total Cell Count,HEK-293T [1]; [4],171
same,Population Apoptotic (%),HEK-293T [1]; [5],50%
same,Population Fragmented Nuclei (%),HEK-293T [1]; [5],20%
same,Population Healthy Nuclei (%),HEK-293T [1]; [5],19%
same,Population Hoechst High Intensity Objects (%),HEK-293T [1]; [5],16%
same,Population Membrane Permeable-Phenotype (%),HEK-293T [1]; [5],0%
same,Population Mitochondria Different-Phenotype (%),HEK-293T [1]; [5],86%
same,Population Mitotic Cells (%),HEK-293T [1]; [5],50%
same,Population Normal (%),HEK-293T [1]; [5],83%
same,Population Pyknosed Nuclei (%),HEK-293T [1]; [5],60%
same,Population Tubulin-Different-Phenotype (%),HEK-293T [1]; [5],63%
same,Total Cell Count,HEK-293T [1]; [5],184
same,Population Apoptotic (%),HEK-293T [1]; [6],13%
same,Population Fragmented Nuclei (%),HEK-293T [1]; [6],0%
same,Population Healthy Nuclei (%),HEK-293T [1]; [6],40%
same,Population Hoechst High Intensity Objects (%),HEK-293T [1]; [6],8%
same,Population Membrane Permeable-Phenotype (%),HEK-293T [1]; [6],9%
same,Population Mitochondria Different-Phenotype (%),HEK-293T [1]; [6],34%
same,Population Mitotic Cells (%),HEK-293T [1]; [6],86%
same,Population Normal (%),HEK-293T [1]; [6],91%
same,Population Pyknosed Nuclei (%),HEK-293T [1]; [6],58%
same,Population Tubulin-Different-Phenotype (%),HEK-293T [1]; [6],42%
same,Total Cell Count,HEK-293T [1]; [6],204
same,Population Apoptotic (%),HEK-293T [1]; [7],42%
same,Population Fragmented Nuclei (%),HEK-293T [1]; [7],15%
same,Population Healthy Nuclei (%),HEK-293T [1]; [7],28%
same,Population Hoechst High Intensity Objects (%),HEK-293T [1]; [7],19%
same,Population Membrane Permeable-Phenotype (%),HEK-293T [1]; [7],15%
same,Population Mitochondria Different-Phenotype (%),HEK-293T [1]; [7],62%
same,Population Mitotic Cells (%),HEK-293T [1]; [7],57%
same,Population Normal (%),HEK-293T [1]; [7],80%
same,Population Pyknosed Nuclei (%),HEK-293T [1]; [7],55%
same,Population Tubulin-Different-Phenotype (%),HEK-293T [1]; [7],57%
same,Total Cell Count,HEK-293T [1]; [7],173
same,Population Apoptotic (%),HEK-293T [1]; [8],11%
same,Population Fragmented Nuclei (%),HEK-293T [1]; [8],9%
same,Population Healthy Nuclei (%),HEK-293T [1]; [8],58%
same,Population Hoechst High Intensity Objects (%),HEK-293T [1]; [8],3%
same,Population Membrane Permeable-Phenotype (%),HEK-293T [1]; [8],11%
same,Population Mitochondria Different-Phenotype (%),HEK-293T [1]; [8],16%
same,Population Mitotic Cells (%),HEK-293T [1]; [8],88%
same,Population Normal (%),HEK-293T [1]; [8],96%
same,Population Pyknosed Nuclei (%),HEK-293T [1]; [8],31%
same,Population Tubulin-Different-Phenotype (%),HEK-293T [1]; [8],32%
same,Total Cell Count,HEK-293T [1]; [8],199
same,Population Apoptotic (%),HEK-293T [1]; [9],48%
same,Population Fragmented Nuclei (%),HEK-293T [1]; [9],19%
same,Population Healthy Nuclei (%),HEK-293T [1]; [9],22%
same,Population Hoechst High Intensity Objects (%),HEK-293T [1]; [9],13%
same,Population Membrane Permeable-Phenotype (%),HEK-293T [1]; [9],0%
same,Population Mitochondria Different-Phenotype (%),HEK-293T [1]; [9],78%
same,Population Mitotic Cells (%),HEK-293T [1]; [9],51%
same,Population Normal (%),HEK-293T [1]; [9],86%
same,Population Pyknosed Nuclei (%),HEK-293T [1]; [9],58%
same,Population Tubulin-Different-Phenotype (%),HEK-293T [1]; [9],59%
same,Total Cell Count,HEK-293T [1]; [9],194
same,Population Apoptotic (%),HEK-293T [1]; [10],25%
same,Population Fragmented Nuclei (%),HEK-293T [1]; [10],4%
same,Population Healthy Nuclei (%),HEK-293T [1]; [10],56%
same,Population Hoechst High Intensity Objects (%),HEK-293T [1]; [10],2%
same,Population Membrane Permeable-Phenotype (%),HEK-293T [1]; [10],7%
same,Population Mitochondria Different-Phenotype (%),HEK-293T [1]; [10],30%
same,Population Mitotic Cells (%),HEK-293T [1]; [10],74%
same,Population Normal (%),HEK-293T [1]; [10],97%
same,Population Pyknosed Nuclei (%),HEK-293T [1]; [10],39%
same,Population Tubulin-Different-Phenotype (%),HEK-293T [1]; [10],57%
same,Total Cell Count,HEK-293T [1]; [10],228
same,Population Apoptotic (%),HEK-293T [1]; [11],45%
same,Population Fragmented Nuclei (%),HEK-293T [1]; [11],21%
same,Population Healthy Nuclei (%),HEK-293T [1]; [11],17%
same,Population Hoechst High Intensity Objects (%),HEK-293T [1]; [11],23%
same,Population Membrane Permeable-Phenotype (%),HEK-293T [1]; [11],3%
same,Population Mitochondria Different-Phenotype (%),HEK-293T [1]; [11],40%
same,Population Mitotic Cells (%),HEK-293T [1]; [11],54%
same,Population Normal (%),HEK-293T [1]; [11],76%
same,Population Pyknosed Nuclei (%),HEK-293T [1]; [11],60%
same,Population Tubulin-Different-Phenotype (%),HEK-293T [1]; [11],33%
same,Total Cell Count,HEK-293T [1]; [11],204
same,Population Apoptotic (%),HEK-293T [1]; [12],9%
same,Population Fragmented Nuclei (%),HEK-293T [1]; [12],7%
same,Population Healthy Nuclei (%),HEK-293T [1]; [12],81%
same,Population Hoechst High Intensity Objects (%),HEK-293T [1]; [12],6%
same,Population Membrane Permeable-Phenotype (%),HEK-293T [1]; [12],10%
same,Population Mitochondria Different-Phenotype (%),HEK-293T [1]; [12],4%
same,Population Mitotic Cells (%),HEK-293T [1]; [12],90%
same,Population Normal (%),HEK-293T [1]; [12],93%
same,Population Pyknosed Nuclei (%),HEK-293T [1]; [12],10%
same,Population Tubulin-Different-Phenotype (%),HEK-293T [1]; [12],22%
same,Total Cell Count,HEK-293T [1]; [12],321
same,Population Apoptotic (%),HEK-293T [1]; [13],52%
same,Population Fragmented Nuclei (%),HEK-293T [1]; [13],24%
same,Population Healthy Nuclei (%),HEK-293T [1]; [13],18%
same,Population Hoechst High Intensity Objects (%),HEK-293T [1]; [13],18%
same,Population Membrane Permeable-Phenotype (%),HEK-293T [1]; [13],16%
same,Population Mitochondria Different-Phenotype (%),HEK-293T [1]; [13],29%
same,Population Mitotic Cells (%),HEK-293T [1]; [13],47%
same,Population Normal (%),HEK-293T [1]; [13],81%
same,Population Pyknosed Nuclei (%),HEK-293T [1]; [13],56%
same,Population Tubulin-Different-Phenotype (%),HEK-293T [1]; [13],45%
same,Total Cell Count,HEK-293T [1]; [13],204
same,Population Apoptotic (%),HEK-293T [1]; [14],17%
same,Population Fragmented Nuclei (%),HEK-293T [1]; [14],5%
same,Population Healthy Nuclei (%),HEK-293T [1]; [14],79%
same,Population Hoechst High Intensity Objects (%),HEK-293T [1]; [14],3%
same,Population Membrane Permeable-Phenotype (%),HEK-293T [1]; [14],8%
same,Population Mitochondria Different-Phenotype (%),HEK-293T [1]; [14],6%
same,Population Mitotic Cells (%),HEK-293T [1]; [14],82%
same,Population Normal (%),HEK-293T [1]; [14],96%
same,Population Pyknosed Nuclei (%),HEK-293T [1]; [14],15%
same,Population Tubulin-Different-Phenotype (%),HEK-293T [1]; [14],27%
same,Total Cell Count,HEK-293T [1]; [14],457
same,Growth Rate,HEK-293T [2]; [15],0
same,Growth Rate,"HEK-293T [2]; 0 h, replicate number 2, timepoint 0 hours",1
same,Growth Rate,HEK-293T [2]; [16],0
same,Growth Rate,HEK-293T [2]; [17],0
same,Growth Rate,HEK-293T [2]; [18],0
same,Growth Rate,HEK-293T [2]; [19],0
same,Growth Rate,Fibroblast; [15],0
same,Growth Rate,Fibroblast; [16],1
same,Growth Rate,"Fibroblast; 6 h, replicate number 2, timepoint 6 hours",0
same,Growth Rate,Fibroblast; [17],1
same,Growth Rate,"Fibroblast; 12 h, replicate number 2, timepoint 12 hours",0
same,Growth Rate,Fibroblast; [18],1
same,Growth Rate,"Fibroblast; 18 h, replicate number 2, timepoint 18 hours",0
same,Growth Rate,Fibroblast; [19],1
same,Growth Rate,"Fibroblast; 24 h, replicate number 2, timepoint 24 hours",0
